Assay [1] in a line: nonspecific flux increase, KCNQ1-free cells – parental CHO cells, counter-screen for KCNQ1 potentiator project (AID 493006;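 active = duplicate-averaged activation above buffer control mean plus 5 SD of those controls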;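 for activation: fluorescence ratio of max minus min over baseline after K+ and Tl+ depolarization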). As to conditions: parental CHO-K1 cells, FluxOR thallium flux, at 10 µM; stronger effect = higher value. An outline of the steps:
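Material: parental CHO-K1 cells, FluxOR dye-loaded; Also added: Potassium/thallium depolarization pulse; Schedule: overnight 37 °C plating, 90 min dye, 20 min dark compound; Signal: kinetic FluxOR fluorescence, 10 s baseline, 110 s after stimulus.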

Assay [2] has as its target Potassium voltage-gated channel subfamily KQT member 1 (Homo sapiens) (UniProt P51787). In words: enhancement of KCNQ1 channel thallium flux – FluxOR thallium flux, CHO cells, duplicates, confirmation (AID 493007).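 For outcome: cells depolarized by a potassium plus thallium sulfate stimulus after compound.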 The following applies: KCNQ1 cell line, FluxOR thallium flux fluorescence, at 10 µM; stronger effect = higher value, % of reference activator effect, buffer zero. Summed up: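 System: KCNQ1-expressing CHO cell line; technique: kinetic thallium influx fluorescence with FluxOR dye, 10 s baseline, 110 s post-stimulus; timing: dye 90 min then compound 20 min, both at room temperature; controls: buffer-only wells as 0% and R-L3 activator as 100%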

In assay [3] the target is Potassium voltage-gated channel subfamily KQT member 2 (Rattus norvegicus) (UniProt O88943). Description: KCNQ2 thallium flux enhancement – KCNQ2-CHO-K1 cells, selectivity assay for KCNQ1 potentiator project (AID 493009;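 active = mean duplicate potentiation above the buffer control mean plus 5 SD of buffer wells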;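 note: assay conditions were tuned for KCNQ1 rather than KCNQ2 modulators; signal is max minus min fluorescence divided by baseline after thallium stimulus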). As to conditions: FluxOR thallium flux fluorescence, at 10 µM; stronger effect = higher value, scaled: buffer 0, activator control 100.
Assay [4] addresses Potassium voltage-gated channel subfamily KQT member 1 (Homo sapiens) (UniProt P51787). In words: KCNQ1 activators by electrophysiology – IonWorks patch clamp, KCNQ1-CHO cells, orthogonal assay for KCNQ1 potentiator project, confirmation (AID 493184;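 active = current rise at least 3 SD above the untreated control mean in each of two repeat wells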;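 for current potentiation: percent change of the same well's current before compound addition so 0% = no change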). The following applies: automated patch clamp current, at 10 µM; stronger effect = higher value. An outline of the steps:
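Test system: KCNQ1-expressing CHO cells. Medium: pH 7.4 external bath. Probe or stimulus: voltage step from -90 mV holding to +40 mV, 2,000 ms. Compound: 10 µM final, single point. Detection: automated perforated-patch electrophysiology. Read-out: percent current increase versus pre-compound level. Repeats: two replicates.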
For orientation: In patch-clamp work, channel activity is measured electrically.

Activity calls are given as the source filed them.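 Rule for the calls, unless noted: active = potentiation averaged over duplicate wells exceeding buffer-only control mean by more than 3 SD; inactive = the rest.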

Sequence of Potassium voltage-gated channel subfamily KQT member 2 (Rattus norvegicus) (O88943 whole entry, looked up): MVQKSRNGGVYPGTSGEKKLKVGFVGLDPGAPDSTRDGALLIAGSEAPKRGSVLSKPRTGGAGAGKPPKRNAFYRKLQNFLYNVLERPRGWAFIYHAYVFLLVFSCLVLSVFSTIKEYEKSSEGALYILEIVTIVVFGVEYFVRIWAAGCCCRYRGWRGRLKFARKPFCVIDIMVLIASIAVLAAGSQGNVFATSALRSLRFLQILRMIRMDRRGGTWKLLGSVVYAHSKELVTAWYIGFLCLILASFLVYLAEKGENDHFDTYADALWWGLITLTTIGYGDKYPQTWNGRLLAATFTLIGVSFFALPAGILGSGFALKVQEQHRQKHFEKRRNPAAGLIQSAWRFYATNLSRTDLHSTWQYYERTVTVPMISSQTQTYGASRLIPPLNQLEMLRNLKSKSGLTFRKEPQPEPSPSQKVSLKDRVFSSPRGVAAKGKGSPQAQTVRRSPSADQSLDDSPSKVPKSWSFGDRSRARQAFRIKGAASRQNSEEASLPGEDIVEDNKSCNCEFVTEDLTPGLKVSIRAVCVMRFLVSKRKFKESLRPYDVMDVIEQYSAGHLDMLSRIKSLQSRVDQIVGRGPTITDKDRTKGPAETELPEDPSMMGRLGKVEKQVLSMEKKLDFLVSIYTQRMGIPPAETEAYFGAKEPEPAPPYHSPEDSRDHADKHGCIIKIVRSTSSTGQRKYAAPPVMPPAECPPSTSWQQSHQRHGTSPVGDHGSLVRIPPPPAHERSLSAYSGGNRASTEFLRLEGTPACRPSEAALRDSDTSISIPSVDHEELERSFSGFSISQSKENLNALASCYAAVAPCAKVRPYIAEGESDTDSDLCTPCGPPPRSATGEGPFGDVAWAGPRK
Sequence of Potassium voltage-gated channel subfamily KQT member 1 (Homo sapiens) (P51787 whole entry, looked up): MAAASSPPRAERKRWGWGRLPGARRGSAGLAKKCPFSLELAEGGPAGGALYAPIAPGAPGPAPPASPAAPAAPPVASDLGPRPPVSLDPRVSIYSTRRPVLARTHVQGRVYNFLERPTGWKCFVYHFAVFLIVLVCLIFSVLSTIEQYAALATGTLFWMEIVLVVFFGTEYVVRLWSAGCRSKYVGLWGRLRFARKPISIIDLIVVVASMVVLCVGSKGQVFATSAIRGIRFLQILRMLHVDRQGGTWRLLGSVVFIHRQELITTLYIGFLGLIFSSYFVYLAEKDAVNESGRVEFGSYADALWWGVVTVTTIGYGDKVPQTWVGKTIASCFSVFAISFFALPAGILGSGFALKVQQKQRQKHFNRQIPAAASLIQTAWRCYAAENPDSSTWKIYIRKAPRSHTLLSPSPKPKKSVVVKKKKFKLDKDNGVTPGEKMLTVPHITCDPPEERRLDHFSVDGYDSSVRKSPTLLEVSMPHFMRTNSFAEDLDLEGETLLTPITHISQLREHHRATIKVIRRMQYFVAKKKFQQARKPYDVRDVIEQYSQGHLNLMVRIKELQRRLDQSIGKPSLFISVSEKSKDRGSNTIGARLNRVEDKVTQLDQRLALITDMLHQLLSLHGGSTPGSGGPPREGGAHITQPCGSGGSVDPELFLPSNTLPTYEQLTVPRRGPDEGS

As for `CCSc1nnc(NC(=O)C2C3C=CC(C3)C2C(=O)O)s1` (stereo not given), the outcome in assay [1], in assay [2], in assay [3] and in assay [4] was inactive.
Regarding `O=C(NN=C1c2ccccc2-c2ccccc21)c1ccccc1Br`, the result in assay [1], in assay [3] and in assay [4] was inactive. Further, the potentiation in assay [2] is 37% (active).
As to `COc1ccc(-c2sc(C(=O)c3ccc(Cl)cc3Cl)cc2CC(=O)O)cc1`, the result in assay [1], in assay [2] and in assay [3] was inactive. For the same molecule, in assay [4], the current potentiation was 33.9% (active).
For `CC(C)(C)c1cc(C(=O)NNC(=O)c2ccc(C(F)(F)F)cc2)no1`, the result in assay [1] and in assay [4] was inactive. The potentiation is 32% (active) in assay [2] and 161% (active) in assay [3].
As for `COC(=O)c1ccc(/C=C/c2ccc3cccc(OC)c3n2)cc1`, the outcome in assay [1], in assay [2], in assay [3] and in assay [4] was inactive.
For the molecule `c1ccc2c(c1)CSc1sccc1C2=C1CCNCC1`, the outcome in assay [1], in assay [2], in assay [3] and in assay [4] was inactive.
For the molecule `CC(=O)N1N=C(c2ccccc2OC(=O)/C=C/c2ccccc2)CC1c1ccccc1` (stereo not given), the outcome in assay [1], in assay [2], in assay [3] and in assay [4] was inactive.
On to `Cc1cccc(CC2CC(=O)N(c3ccc(C)cc3Br)C2=O)c1` (stereo not given), for which the outcome in assay [1], in assay [2], in assay [3] and in assay [4] was inactive.
Take `COc1ccccc1/C=C1\N=C(C(C)(C)C)OC1=O`: the outcome in assay [1], in assay [2], in assay [3] and in assay [4] was inactive.
Consider `COc1ccc(N(Cc2ccccc2)S(=O)(=O)c2cccc(C(=O)O)c2)cc1`, for which the result in assay [1], in assay [2], in assay [3] and in assay [4] was inactive.
`CC(CCc1ccccc1)NC(=O)COc1cc(F)ccc1[N+](=O)[O-]` (stereo not given): the result in assay [1], in assay [2], in assay [3] and in assay [4] was inactive.
For `OCCN1CCN(c2ncnc3c2sc2nc(N4CCOCC4)c4c(c23)CCC4)CC1`, the outcome in assay [1], in assay [3] and in assay [4] was inactive. Also, the potentiation in assay [2] was 19% (active).
`O=C(NC(=S)Nc1ccc(N2CCOCC2)c(Cl)c1)c1sc2ccccc2c1Cl`: the outcome in assay [1], in assay [3] and in assay [4] was inactive. In addition, the potentiation in assay [2] was 35.5% (active).
For the molecule `CCC(O)C1CCN(Cc2cn(Cc3ccccc3)nc2-c2cc3ccccc3o2)CC1` (stereo not given), the activation in assay [1] is 170% (active). Also, the potentiation in assay [2] is 75% (active); in assay [3] it was 230% (active). Besides, the result in assay [4] was inactive.
`CCCCNC(=O)/C(C#N)=C/c1ccc2c(c1)OCCO2`: the outcome in assay [1], in assay [3] and in assay [4] was inactive. Also, the potentiation in assay [2] was 18.5% (active).
For `O=Cc1c(F)cccc1N1CCCC1`, the outcome in assay [1], in assay [2] and in assay [4] was inactive. Also, in assay [3], the potentiation is 150% (active).
Consider `Cc1cc(Br)ccc1OCC(=O)NNC(=O)C(=O)Nc1ccccc1`, for which the activation in assay [1] was 406% (active). Moreover, the potentiation in assay [2] is 224% (active); in assay [3], 478% (active). Moreover, the outcome in assay [4] was inactive.
With `Cc1ccc(S(=O)(=O)n2cccc2CO)cc1`, the outcome in assay [1], in assay [2], in assay [3] and in assay [4] was inactive.
`C=CCN(CC=C)C(=S)NC(=O)c1ccc([N+](=O)[O-])cc1`: the activation in assay [1] was 366% (active). Moreover, the potentiation in assay [2] is 137% (active); in assay [3], 359% (active). Moreover, the result in assay [4] was inactive.
`COc1ccc(C(=O)O/N=C(\N)Cc2ccc(Cl)cc2)cc1OC`: the result in assay [1], in assay [2], in assay [3] and in assay [4] was inactive.
Consider `Cc1sc2nc[nH]c(=S)c2c1-c1ccccc1`, for which the activation in assay [1] is 289% (active). In addition, the values for the potentiation in assay [2] and in assay [3] were 93.5% (active) and 304% (active), respectively. Besides, the result in assay [4] was inactive.
Turning to `CC(C)(C)c1ccc(Oc2ccc(N)cn2)cc1`, the activation in assay [1] is 260% (active). Besides, the potentiation in assay [2] was 81.5% (active); in assay [3] it was 282% (active). Also, the outcome in assay [4] was inactive.
Regarding `COc1ccc(C(=O)NC(=S)NNC(=O)c2ccc3ccccc3n2)cc1`, the result in assay [1] and in assay [4] was inactive. Besides, the potentiation is 26% (active) in assay [2] and 160% (active) in assay [3].
As for `OCCCCNCc1ccc(OCc2ccc(Cl)cc2)cc1`, in assay [1], the activation is 220% (active). Further, the potentiation in assay [2] was 292% (active); in assay [3], 332% (active). Further, in assay [4], the result was inactive.
Consider `CC(C)c1nc2n[nH]c(N)c2c2c1CSC(C)(C)C2`, for which the outcome in assay [1], in assay [3] and in assay [4] was inactive. Moreover, the potentiation in assay [2] was 31.5% (active).
Regarding `Oc1cccc2ccc(Nc3ccccn3)nc12`, the result in assay [1], in assay [2], in assay [3] and in assay [4] was inactive.
Consider `COc1cc(C(=O)NC(=S)N(CCc2ccccc2)CCc2ccccc2)cc(OC)c1OC`, for which the activation in assay [1] was 198% (active). For the same molecule, the results for the potentiation in assay [2] and in assay [3] were 104% (active) and 256% (active), respectively. Also, the result in assay [4] was inactive.
The matching figures for `CC1(C)CC[C@]2(C(=O)O)CC[C@]3(C)C(=CCC4[C@@]5(C)CC[C@H](O)C(C)(C)C5[C@H](O)C[C@]43C)[C@@H]2C1` (stereo not given in full): 184% (active), 40.5% (active), 182% (active) and “inactive”.
For the molecule `O=[N+]([O-])c1ccc(/C=C/C2=NN(c3ccccc3)C(c3ccco3)C2)o1` (stereo not given), the result in assay [1], in assay [2], in assay [3] and in assay [4] was inactive.
On to `COC(=O)C(C)Sc1nc2c(c(=O)n(C)c(=O)n2C)n1Cc1cccc(C)c1` (stereo not given), for which the outcome in assay [1], in assay [2], in assay [3] and in assay [4] was inactive.
